This note sets out measurements from paper PMC2905675 (Cell, 2010).

In experiment [1] the test system is rat TRPV1 (A657P). Description: Whole cell patch clamp, HEK293 cells expressing rat TRPV1. It is filed as cell-based. The note with it: +80 mV. For orientation: In patch-clamp work, channel activity is measured electrically.
Experiment [2] deals with X. laevis frog TRPV1 (xTRPV1). Description: Two-electrode voltage clamp, Xenopus oocytes expressing wild type frog TRPV1. It is filed as cell-based. As to conditions: +80 mV. In outline: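 Frog TRPV1 coding sequence cloned from trigeminal and dorsal root ganglion RNA. cRNA made by T7 transcription; stage V–VI oocytes injected with 3–50 ng per oocyte and recorded 3-7 days later in normal frog Ringer's buffered with HEPES (pH 7.4) or MES (pH 5.5). Toxins expressed recombinantly in E. coli, His tag removed by TEV protease, concentration set from predicted 280 nm extinction coefficient.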
A general note: Two-electrode voltage clamp holds a large cell at a set potential and records current.

In experiment [3] the test system is capsaicin-sensitive trigeminal neurons. Description: Whole cell patch clamp recordings from capsaicin-sensitive trigeminal neurons. Type of experiment: cell-based, mouse. As to conditions: capsaicin 1 μM.
Experiment [4] concerns the target T1, rat TRPV1 (Rattus norvegicus, UniProt O35433). Description: Whole-cell patch-clamp recording from TRPV1-expressing HEK293 cells. Type of experiment: cell-based.
Experiment [5] has as its system TRPV1. Type of experiment: cell-based, rat. As to conditions: outside-out patches containing a single functional TRPV1 channel; capsaicin 1 μM.
In experiment [6] the target is T1, rat TRPV1. Description: Calcium imaging dose-response in TRPV1-expressing HEK293 cells. Type of experiment: cell-based. The note with it: ruthenium red 10 μM co-applied.
Experiment [7] deals with FLAG-TRPV1 (rat) (rat) (UniProt O35433).
Experiment [8] concerns rat Kv2.1 E277K. Type of experiment: cell-based. The note with it: VaTx1 20 μM; n = 3-5 cells per trace.
The test system of experiment [9] is rat Kv2.1 F274R. Type of experiment: cell-based. As to conditions: VaTx1 20 μM; n = 3-5 cells per trace.
The test system of experiment [10] is rat Kv2.1 I273Y. It is filed as cell-based. The note with it: VaTx1 20 μM; n = 3-5 cells per trace.
Experiment [11] concerns the target FLAG-TRPV1 (rat) (rat) (UniProt O35433). The source holds these as a separate data set.

Entries after “also recorded” stand apart in the source; their conditions may differ. Like-named read-outs stand apart in the source and are kept apart here. No end group written: not given here.

Sequence of FLAG-TRPV1 (rat) (rat) (O35433 whole entry): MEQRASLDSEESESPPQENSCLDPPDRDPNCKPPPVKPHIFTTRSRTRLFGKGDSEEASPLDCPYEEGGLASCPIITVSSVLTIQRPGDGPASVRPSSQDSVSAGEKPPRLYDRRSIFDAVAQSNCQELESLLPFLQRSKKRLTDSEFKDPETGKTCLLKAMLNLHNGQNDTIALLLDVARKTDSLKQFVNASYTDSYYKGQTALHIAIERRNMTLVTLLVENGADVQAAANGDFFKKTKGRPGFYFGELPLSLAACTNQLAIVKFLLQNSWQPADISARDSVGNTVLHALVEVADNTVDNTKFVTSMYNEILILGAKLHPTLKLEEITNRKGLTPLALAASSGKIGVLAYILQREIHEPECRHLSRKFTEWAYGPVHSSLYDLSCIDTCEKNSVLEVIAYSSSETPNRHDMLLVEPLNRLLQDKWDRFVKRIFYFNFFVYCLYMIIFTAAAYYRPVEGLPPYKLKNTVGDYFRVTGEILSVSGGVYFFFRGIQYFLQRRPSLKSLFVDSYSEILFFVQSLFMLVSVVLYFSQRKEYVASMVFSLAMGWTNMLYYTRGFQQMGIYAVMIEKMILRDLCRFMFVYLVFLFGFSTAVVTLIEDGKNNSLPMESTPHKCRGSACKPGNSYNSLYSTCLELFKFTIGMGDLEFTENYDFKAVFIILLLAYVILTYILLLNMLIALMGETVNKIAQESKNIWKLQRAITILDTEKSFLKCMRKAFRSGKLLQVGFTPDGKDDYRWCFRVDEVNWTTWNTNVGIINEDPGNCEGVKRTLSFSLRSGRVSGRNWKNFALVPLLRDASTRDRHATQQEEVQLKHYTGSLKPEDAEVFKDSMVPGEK
T1 sequence (O35433 whole entry): as above
Sequence of native DkTx (double-knot toxin) (P0CH43 whole entry): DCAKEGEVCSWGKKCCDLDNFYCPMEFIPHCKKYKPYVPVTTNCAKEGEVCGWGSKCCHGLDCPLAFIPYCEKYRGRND
Sequence of recombinant DkTx (P0CH43 whole entry): as above

`COc1cc(CNC(=O)CCCC/C=C/C(C)C)ccc1O` [capsaicin]: in [1] (DkTx 2 μM, VaTx3 2 μM, capsaicin 1 μM), the “sensitivity of rat TRPV1 (A657P)” value is recorded as “retained sensitivity”. The “sensitivity of frog TRPV1 (xTRPV1)” value in experiment [2] is listed as “responds”. Besides, the “time for evoked currents to return to baseline after washout” value in experiment [3] is not above 10 s. Moreover, the “τoff, time constant of current decay on washout” value in experiment [4] is given as 0.17 min. Also, the “unitary conductance of single channel events” value in [5] is on record as 118 pS.
Regarding `N.N.N.N.N.N.N.N.N.N.N.N.N.N.[Cl-].[Cl-].[Cl-].[Cl-].[Cl-].[Cl-].[O-2].[O-2].[Ru+3].[Ru+3].[Ru+4]` [ruthenium red], the “effect on DkTx-evoked calcium increases” value in experiment [6] is “inhibits toxin-evoked responses”.
As to “K1 (Knot 1, N-terminal ICK peptide of DkTx-HYR)”, in experiment [7], the EC50 of TRPV1 activation, calcium imaging of TRPV1-expressing HEK293 cells came to 8900 nM.
Take “K2 (Knot 2, C-terminal ICK peptide of DkTx-HYR)”: the EC50 of TRPV1 activation, calcium imaging of TRPV1-expressing HEK293 cells in [7] was 970 nM.
For “VaTx1: vanillotoxin, ICK peptide from the Trinidad Chevron tarantula (Psalmopoeus cambridgei) that activates TRPV1 and inhibits Kv2.1 (SECRWFMGGCDSTLDCCKHLSCKMGLYYCAWDGTF; ends and bridges not checked; cysteine pairing not given here)”, the “effect of E277K mutation on VaTx1-mediated inhibition of Kv2.1” value in [8] was “eliminated VaTx1-mediated inhibition”. In addition, the “effect of F274R mutation on VaTx1-mediated inhibition of Kv2.1” value in experiment [9] is given as “eliminated VaTx1-mediated inhibition”. The “effect of I273Y mutation on VaTx1-mediated inhibition of Kv2.1” value in experiment [10] is “modest effect; also recorded: no substantial effect”. Also, the “VaTx1 activation of TRPV1 (A657P)” value in experiment [1] (VaTx1 100 μM) is on record as “abolished”. In experiment [4] (VaTx1 100 μM, whole cell patch clamp, +80 mV), the “activation of wild type rat TRPV1 currents” value is listed as “activation”.
On to “native DkTx (double-knot toxin) (from UniProt P0CH43 1-79) (peptide)”, for which the EC50 of TRPV1 activation, calcium imaging of TRPV1-expressing HEK293 cells in experiment [11] stood at 230 nM.
With “recombinant DkTx (from UniProt P0CH43 1-79) (peptide)”, the EC50 of TRPV1 activation, calcium imaging of TRPV1-expressing HEK293 cells in [11] was found to be 140 nM.
